Results published in ChEMBL document CHEMBL1134279, “Synthesis, nicotinic acetylcholine receptor binding, and antinociceptive properties of 2-exo-2-(2'-substituted-3'-phenyl-5'-pyridinyl)-7-azabicyclo[2.2.1]heptanes. Novel nicotinic antagonist” (J Med Chem, 2001).
pKi: −log10 of the molar value. Active and inactive are the calls of the source. No cut-off for these calls is given here.

Key:
Mus musculus [1] = species: Mus musculus; assay: Compound was tested to block the antinociceptive effect of nicotine in mice by hotplate assay; type: functional
Procedure, shortened: (§1)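 Antagonism was tested in male ICR mice given test agent sc, measuring blockade of nicotine-induced antinociception in tail-flick or hot-plate tests. Potency is expressed as AD50 in mg/kg with confidence limits.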

Mus musculus [2] = species: Mus musculus; assay: Compound was tested to block the antinociceptive effect of nicotine in mice by tail-flick assay; type: functional; procedure, shortened: as §1
Mus musculus [3] = assay: Compound at 15 mg/Kg was tested for antinociception in mice by hotplate assay; type: functional
Procedure, shortened: (§2)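 Male ICR mice were given test agent and assessed for antinociception by tail-flick or hot-plate. Results are expressed as ED50 in mg/kg with confidence limits, or as percent effect at a single stated mg/kg dose.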

Mus musculus [4] = assay: Compound at 15 mg/Kg was tested for antinociception in mice by tail-flick assay; type: functional; procedure, shortened: as §2
Mus musculus [5] = species: Mus musculus; assay: Effective dose for hypomotility in mice was determined; type: functional
Procedure, shortened: (§3)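 Male ICR mice were dosed and body temperature or locomotor activity was recorded. Values are ED50 in mg/kg with confidence limits, or the effect (change in °C for temperature) at a single stated mg/kg dose.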

Mus musculus [6] = assay: Compound at 10 mg/Kg was tested for hypothermia in mice; type: functional; procedure, shortened: as §3
[7] = Inhibition of [3H]epibatidine binding at the alpha beta nicotinic AChR in male rat cerebral cortex; type: tissue-based
Mus musculus [8] = species: Mus musculus; assay: Effective dose for antinociception in mice was determined by hotplate assay
Mus musculus [9] = species: Mus musculus; assay: Effective dose for antinociception in mice was determined by tail-flick assay
Mus musculus [10] = species: Mus musculus; assay: Effective dose for hypothermia in mice was determined
Mus musculus [11] = species: Mus musculus; assay: Compound was tested for inhibition of antinociceptive effect of nicotine in mice by hotplate assay; NA=Inactive; type: functional, organism-based; procedure, shortened: as §1
Mus musculus [12] = species: Mus musculus; assay: Compound was tested for inhibition of antinociceptive effect of nicotine in mice by tail-flick assay; NA=Inactive; type: functional, organism-based; procedure, shortened: as §1
Mus musculus [13] = assay: Compound at 10 mg/Kg was tested for antinociception in mice by hotplate assay; type: functional; procedure, shortened: as §2
Mus musculus [14] = assay: Compound at 10 mg/Kg was tested for antinociception in mice by tail-flick assay; type: functional; procedure, shortened: as §2

Row | Compound | AD50 (Mus musculus [1]) [mg/kg] | AD50 (Mus musculus [2]) [mg/kg] | Effect (Mus musculus [3]) [%] | Effect (Mus musculus [4]) [%] | Temperature (Mus musculus [6]) [°C] | pKi [7] | also measured
1 | Fc1ncc(C2CC3CCC2N3)cc1-c1ccccc1 (racemic) | 1.2 | 0.5 | 4 | 3 | -0.5 |  | ED50 (Mus musculus [5]): 4.7 mg/kg
2 | Clc1ncc(C2CC3CCC2N3)cc1-c1ccccc1 (configuration not stated) |  |  |  |  |  | 10.68 | 
3 | CN1CCC[C@H]1c1cccnc1 [NICOTINE] |  |  |  |  |  |  | ED50 (Mus musculus [8]): 0.004 mg/kg; ED50 (Mus musculus [9]): 0.006 mg/kg; ED50 (Mus musculus [5]): 0.5 mg/kg; ED50 (Mus musculus [10]): 0.004 mg/kg
4 | Fc1ncc(C2CC3CCC2N3)cc1-c1ccccc1 (stereo in doubt; (-)-5a) | 0.7 | 0.08 | 10 | 5 | -0.8 | 9.59 | 
5 | Nc1ncc(C2CC3CCC2N3)cc1-c1ccccc1 (configuration not stated) |  |  |  |  | -0.5 | 9.48 | AD50 (Mus musculus [11]): inactive; AD50 (Mus musculus [12]): inactive; Effect (Mus musculus [13]): 15%; Effect (Mus musculus [14]): 2%
6 | Fc1ccc(C2CC3CCC2N3)cn1 (configuration not stated) |  |  |  |  |  | 10.57 | 
7 | Nc1ccc(C2CC3CCC2N3)cn1 (configuration not stated) |  |  |  |  |  | 8.89 | 
8 | CN(C)c1ncc(C2CC3CCC2N3)cc1-c1ccccc1 (configuration not stated) |  |  |  |  |  | 7.24 | 
9 | Fc1ncc(C2CC3CCC2N3)cc1-c1ccccc1 (single isomer, unassigned; (+)) | 2.4 | 1 | 8 | 7 | -0.4 | 9.62 | 
